In ChEMBL document CHEMBL5678802, “Small-molecule p21-activated kinase inhibitor PF-3758309 is a potent inhibitor of oncogenic signaling and tumor growth” (Proc Natl Acad Sci U S A, 2010):
The source made the active and inactive calls. No cut-off for these calls is given here.

How the values were obtained:
CAMA-1 = assay: Antiproliferative activity against human CAMA-1 cells assessed as inhibition of cell proliferation incubated for 3 days by CellTiter-Glo Luminescent Cell Viability Assay; assay type: functional, cell-based; conditions: CAMA-1, 72 h
In short: (§1)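 Cancer cell lines seeded in 384-well plates on day 1; compound added on day 2 and left for 3 days. On day 5 all medium was aspirated, and viable cells were quantified by CellTiter-Glo luminescence, which measures cellular ATP. Dose-dependent effects on proliferation were determined.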

[1] = Inhibition of NF-kappaB signaling in HEK293T cells preincubated with compound for 0.5 hrs followed by TNFalpha stimulation and measured after 7 hrs by Steady-Glo luciferase assay; assay type: cell-based; conditions: Homo sapiens, HEK-293T
[2] = target: Tyrosine-protein kinase Fyn (Homo sapiens, UniProt P06241); assay: Inhibition of human FYN assessed as inhibition constant in presence of ATP
Caco-2 = assay: Antiproliferative activity against human Caco-2 cells assessed as inhibition of cell proliferation incubated for 3 days by CellTiter-Glo Luminescent Cell Viability Assay; assay type: functional, cell-based; conditions: Caco-2, 72 h; in short: as §1
[3] = target: T1, High affinity nerve growth factor receptor (Homo sapiens, UniProt P04629); assay: Inhibition of human TRKa in presence of ATP by cellular assay
HCT-116 [4] = assay: Downregulation of camptothecin-induced p53 level in human HCT-116 cells at 1 uM preincubated with compound for 15 mins followed by camptothecin stimulation and measured after 20 hrs by Western blot analysis; assay type: functional, cell-based; conditions: time 20.25 hrs
NCI-H1395 = assay: Antiproliferative activity against human NCI-H1395 cells assessed as inhibition of cell proliferation incubated for 3 days by CellTiter-Glo Luminescent Cell Viability Assay; assay type: functional, cell-based; conditions: NCI-H1395, 72 h; in short: as §1
HCT-116 [5] = assay: Antitumor activity against human HCT-116 cells xenografted in nude mouse assessed as tumor growth inhibition at 0.12 mg/kg administered via pump for 9 days relative to control; assay type: functional; conditions: HCT-116, 216 h, time 9 day, read-out: TGI
NCI-H23 = assay: Inhibition of anchorage independent cell growth in human NCI-H23 cells incubated for 6 days by Alamar blue reagent based fluorescence plate reader analysis; assay type: functional; conditions: NCI-H23, 144 h
CAPAN-1 = assay: Antiproliferative activity against human CAPAN-1 cells assessed as inhibition of cell proliferation incubated for 3 days by CellTiter-Glo Luminescent Cell Viability Assay; assay type: functional, cell-based; conditions: CAPAN-1, 72 h; in short: as §1
HCC1187 = assay: Antiproliferative activity against human HCC1187 cells assessed as inhibition of cell proliferation incubated for 3 days by CellTiter-Glo Luminescent Cell Viability Assay; assay type: functional, cell-based; conditions: HCC1187, 72 h; in short: as §1
[6] = target: Ribosomal protein S6 kinase alpha-2 (Homo sapiens, UniProt Q15349); assay: Inhibition of human RSK3 in presence of ATP relative to control; conditions: concentration not given here
[7] = target: T1, High affinity nerve growth factor receptor; assay: Inhibition of human TRKa in presence of ATP
[8] = target: cGMP-dependent protein kinase 1 (Homo sapiens) (UniProt Q13976); assay: Inhibition of human PRKG1 in presence of ATP relative to control; conditions: concentration not given here
HCT-116 [9] = assay: Downregulation of camptothecin-induced phospho-S810-GEF-H1 level in human HCT-116 cells at 1 uM preincubated with compound for 15 mins followed by camptothecin stimulation and measured after 20 hrs by Western blot analysis; assay type: functional, cell-based; conditions: time 20.25 hrs
Capan-2 = assay: Antiproliferative activity against human Capan-2 cells assessed as inhibition of cell proliferation incubated for 3 days by CellTiter-Glo Luminescent Cell Viability Assay; assay type: functional, cell-based; conditions: Capan-2, 72 h; in short: as §1
HCT-116 [10] = assay: Induction of apoptosis in human HCT-116 cells at 100 nM measured after 48 hrs by fluorescence activated cell sorter analysis; assay type: functional, cell-based
[11] = target: Ribosomal protein S6 kinase alpha-1 (Homo sapiens, UniProt Q15418); assay: Inhibition of human RSK1 assessed as inhibition constant in presence of ATP
MDA-MB-231 = assay: Antitumor activity against human MDA-MB-231 cells xenografted in nude mouse assessed as tumor growth inhibition at 20 mg/kg, po administered once daily for 9 to 18 days relative to control; assay type: functional; conditions: time 9-18 day, read-out: TGI
[12] = target: T2, cGMP-dependent protein kinase 1 (Homo sapiens, UniProt Q13976); assay: Inhibition of human PRKG1 assessed as inhibition constant in presence of ATP
T2 sequence (Q13976 whole entry): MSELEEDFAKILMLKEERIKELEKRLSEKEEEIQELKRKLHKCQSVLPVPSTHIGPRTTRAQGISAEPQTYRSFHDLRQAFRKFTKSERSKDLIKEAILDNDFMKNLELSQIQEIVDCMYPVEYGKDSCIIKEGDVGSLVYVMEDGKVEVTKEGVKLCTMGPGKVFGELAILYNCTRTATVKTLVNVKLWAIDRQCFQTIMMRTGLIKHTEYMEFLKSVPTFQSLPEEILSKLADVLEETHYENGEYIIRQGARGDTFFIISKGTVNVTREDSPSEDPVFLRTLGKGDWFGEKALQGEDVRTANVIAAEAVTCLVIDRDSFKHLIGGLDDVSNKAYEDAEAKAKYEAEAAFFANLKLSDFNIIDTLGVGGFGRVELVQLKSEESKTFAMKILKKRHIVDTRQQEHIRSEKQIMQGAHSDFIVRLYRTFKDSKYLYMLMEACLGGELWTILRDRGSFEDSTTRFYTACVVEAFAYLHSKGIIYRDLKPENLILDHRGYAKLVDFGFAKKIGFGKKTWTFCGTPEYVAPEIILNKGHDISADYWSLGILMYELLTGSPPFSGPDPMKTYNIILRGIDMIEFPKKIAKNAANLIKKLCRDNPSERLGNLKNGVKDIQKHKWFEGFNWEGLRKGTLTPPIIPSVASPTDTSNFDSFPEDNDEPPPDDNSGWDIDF

HCT-116 [13] = assay: Antiproliferative activity against human HCT-116 cells assessed as inhibition of cell proliferation incubated for 3 days by CellTiter-Glo Luminescent Cell Viability Assay; assay type: functional, cell-based; conditions: HCT-116, 72 h; in short: as §1
[14] = Inhibition of YFP/YFP variant coding sequence fused p53/Pin1 (unknown origin) expressed in HEK293 cells incubated for 8 to 24 hrs by fluorescence based analysis; assay type: cell-based, Homo sapiens
MDA-MB-453 = assay: Antiproliferative activity against human MDA-MB-453 cells assessed as inhibition of cell proliferation incubated for 3 days by CellTiter-Glo Luminescent Cell Viability Assay; assay type: functional, cell-based; conditions: MDA-MB-453, 72 h; in short: as §1
CFPAC-1 = assay: Antiproliferative activity against human CFPAC-1 cells assessed as inhibition of cell proliferation incubated for 3 days by CellTiter-Glo Luminescent Cell Viability Assay; assay type: functional, cell-based; conditions: CFPAC-1, 72 h; in short: as §1
COLO 320DM = assay: Inhibition of anchorage independent cell growth in human COLO 320DM cells incubated for 6 days by Alamar blue reagent based fluorescence plate reader analysis; assay type: functional; conditions: 144 h
NCI-H441 = assay: Antiproliferative activity against human NCI-H441 cells assessed as inhibition of cell proliferation incubated for 3 days by CellTiter-Glo Luminescent Cell Viability Assay; assay type: functional, cell-based; conditions: NCI-H441, 72 h
In short: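 Cells of each line were plated in 384-well plates on day 1 and exposed to compound from day 2 for 3 days. On day 5 all medium was aspirated. Viable cell number was read by CellTiter-Glo luminescence, which quantifies cellular ATP.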

T1 sequence (P04629 whole entry): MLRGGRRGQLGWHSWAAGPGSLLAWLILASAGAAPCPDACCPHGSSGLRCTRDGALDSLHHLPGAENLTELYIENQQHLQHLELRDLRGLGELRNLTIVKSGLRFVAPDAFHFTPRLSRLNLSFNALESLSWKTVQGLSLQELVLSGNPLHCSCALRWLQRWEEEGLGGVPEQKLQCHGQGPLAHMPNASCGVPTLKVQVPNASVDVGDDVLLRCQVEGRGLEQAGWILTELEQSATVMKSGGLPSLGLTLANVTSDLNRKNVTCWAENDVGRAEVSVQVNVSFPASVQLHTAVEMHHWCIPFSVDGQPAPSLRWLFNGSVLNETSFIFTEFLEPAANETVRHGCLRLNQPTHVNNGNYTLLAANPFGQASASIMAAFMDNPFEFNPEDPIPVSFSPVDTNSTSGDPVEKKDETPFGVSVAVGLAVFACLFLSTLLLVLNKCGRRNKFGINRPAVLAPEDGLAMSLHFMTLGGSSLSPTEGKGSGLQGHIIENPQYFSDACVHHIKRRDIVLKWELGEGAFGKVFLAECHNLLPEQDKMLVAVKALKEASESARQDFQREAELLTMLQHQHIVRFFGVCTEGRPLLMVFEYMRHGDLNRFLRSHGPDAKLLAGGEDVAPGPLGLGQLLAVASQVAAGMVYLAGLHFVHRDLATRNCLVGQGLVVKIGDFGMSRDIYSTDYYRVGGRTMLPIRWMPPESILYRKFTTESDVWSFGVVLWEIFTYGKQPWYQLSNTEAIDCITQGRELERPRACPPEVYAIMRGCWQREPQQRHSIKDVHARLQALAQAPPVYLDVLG
Chain of Tyrosine-protein kinase Fyn (P06241 whole entry): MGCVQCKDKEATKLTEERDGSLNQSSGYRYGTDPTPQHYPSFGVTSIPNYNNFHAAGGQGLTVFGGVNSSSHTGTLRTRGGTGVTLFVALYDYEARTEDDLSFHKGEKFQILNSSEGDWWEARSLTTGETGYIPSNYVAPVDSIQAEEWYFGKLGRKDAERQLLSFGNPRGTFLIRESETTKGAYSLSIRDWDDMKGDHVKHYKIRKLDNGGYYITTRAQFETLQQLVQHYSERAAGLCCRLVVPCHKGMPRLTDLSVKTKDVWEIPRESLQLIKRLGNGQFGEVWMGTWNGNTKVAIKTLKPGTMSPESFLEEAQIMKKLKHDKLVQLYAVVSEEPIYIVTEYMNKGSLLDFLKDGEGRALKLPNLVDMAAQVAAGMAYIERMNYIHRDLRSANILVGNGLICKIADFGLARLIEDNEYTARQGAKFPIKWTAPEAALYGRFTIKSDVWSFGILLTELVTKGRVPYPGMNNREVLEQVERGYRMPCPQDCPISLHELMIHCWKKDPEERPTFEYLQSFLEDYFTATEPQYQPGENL
Chain of Ribosomal protein S6 kinase alpha-1 (Q15418 whole entry): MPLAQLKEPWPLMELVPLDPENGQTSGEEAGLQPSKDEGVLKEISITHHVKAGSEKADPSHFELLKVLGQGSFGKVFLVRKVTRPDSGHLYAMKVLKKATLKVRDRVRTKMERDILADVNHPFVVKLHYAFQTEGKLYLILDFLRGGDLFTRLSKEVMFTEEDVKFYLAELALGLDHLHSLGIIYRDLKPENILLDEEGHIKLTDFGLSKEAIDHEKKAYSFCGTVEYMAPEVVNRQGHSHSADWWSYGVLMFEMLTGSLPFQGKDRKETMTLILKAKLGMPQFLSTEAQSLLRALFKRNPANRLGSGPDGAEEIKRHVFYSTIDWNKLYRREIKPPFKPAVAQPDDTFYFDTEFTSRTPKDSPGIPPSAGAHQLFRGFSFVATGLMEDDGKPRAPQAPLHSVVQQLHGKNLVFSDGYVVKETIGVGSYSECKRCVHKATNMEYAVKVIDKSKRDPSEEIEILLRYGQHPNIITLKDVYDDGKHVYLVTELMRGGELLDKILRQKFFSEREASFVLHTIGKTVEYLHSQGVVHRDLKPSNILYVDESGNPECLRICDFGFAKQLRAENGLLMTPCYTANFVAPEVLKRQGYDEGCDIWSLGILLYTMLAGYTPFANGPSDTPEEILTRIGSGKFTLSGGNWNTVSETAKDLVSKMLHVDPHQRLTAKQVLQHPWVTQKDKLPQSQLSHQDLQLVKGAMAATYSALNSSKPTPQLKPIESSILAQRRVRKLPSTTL
Chain of Ribosomal protein S6 kinase alpha-2 (Q15349 whole entry): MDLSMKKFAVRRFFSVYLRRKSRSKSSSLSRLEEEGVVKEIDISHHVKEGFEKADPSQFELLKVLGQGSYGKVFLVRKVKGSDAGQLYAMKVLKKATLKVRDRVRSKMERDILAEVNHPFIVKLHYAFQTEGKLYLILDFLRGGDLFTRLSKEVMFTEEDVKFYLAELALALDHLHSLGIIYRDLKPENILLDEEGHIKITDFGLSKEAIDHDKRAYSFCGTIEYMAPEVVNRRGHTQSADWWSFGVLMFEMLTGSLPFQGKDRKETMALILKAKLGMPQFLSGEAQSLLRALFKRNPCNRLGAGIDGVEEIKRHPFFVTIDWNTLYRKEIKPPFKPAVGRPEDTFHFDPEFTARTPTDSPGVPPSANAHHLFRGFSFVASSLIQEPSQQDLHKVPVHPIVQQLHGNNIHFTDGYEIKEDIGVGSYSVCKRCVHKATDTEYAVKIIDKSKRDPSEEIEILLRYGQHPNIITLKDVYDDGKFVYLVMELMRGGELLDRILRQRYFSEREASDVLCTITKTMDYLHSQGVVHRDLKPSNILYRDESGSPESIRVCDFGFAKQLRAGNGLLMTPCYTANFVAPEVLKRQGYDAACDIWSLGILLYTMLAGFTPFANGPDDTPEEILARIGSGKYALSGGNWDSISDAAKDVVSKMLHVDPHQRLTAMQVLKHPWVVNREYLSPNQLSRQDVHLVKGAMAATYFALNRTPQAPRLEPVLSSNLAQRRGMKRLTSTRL

Cc1nc(Nc2n[nH]c3c2CN(C(=O)N[C@H](CN(C)C)c2ccccc2)C3(C)C)c2sccc2n1 [PF-03758309]
IC50 (CAMA-1): 2.7 nM
IC50 [1]: 24.2 nM
Ki [2]: 26 nM
IC50 (Caco-2): 10000 nM
IC50 [3]: 2410 nM
Activity (HCT-116 [4]): Active
IC50 (NCI-H1395): 6.4 nM
inhibition in vivo at 0.12 mg/kg (HCT-116 [5]): 16%
IC50 (NCI-H23): 3.45 nM
IC50 (CAPAN-1): 1100 nM
IC50 (HCC1187): 0.24 nM
inhibition [6]: 98%
IC50 [7]: 513 nM
inhibition [8]: 97%
Activity (HCT-116 [9]): Active
IC50 (Capan-2): 136 nM
Activity (HCT-116 [10]): Active
Ki [11]: 5 nM
inhibition in vivo at 20 mg/kg (MDA-MB-231): 89%
Ki [12]: 15 nM
IC50 (HCT-116 [13]): 2.4 nM
IC50 [14]: 5.7 nM
IC50 (MDA-MB-453): 13.3 nM
IC50 (CFPAC-1): 1320 nM
IC50 (COLO 320DM): 373 nM
IC50 (NCI-H441): 9.2 nM
